Experimental data taken from ChEMBL document CHEMBL3758168, “Hybrid triazoles: Design and synthesis as potential dual inhibitor of growth and efflux inhibition in tuberculosis” (Eur J Med Chem, 2016).
≈ marks a conversion by molar mass, not a printed value.

Tests used:
[1] = system: Mycobacterium tuberculosis; experiment: Antibacterial activity against Mycobacterium tuberculosis H37Rv ATCC 27294T assessed as rifampin MIC at 0.25 ug/ml after 7 days by microdilution checkerboard assay; format: functional; conditions: 168 h
How it was run: (§1)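 Two-dimensional checkerboard in H37Rv at 10^5 CFU/ml in MB7H9/OADC. Partner drug (amikacin, EtBr, isoniazid, ofloxacin or rifampin) two-fold serially diluted across columns 3-11. Test compound two-fold serially diluted down rows 2-6. Plates incubated 7 days at 37 °C, then MTT added overnight. […] Run in triplicate.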

[2] = system: Mycobacterium tuberculosis; experiment: Antibacterial activity against Mycobacterium tuberculosis H37Rv ATCC 27294T assessed as rifampin MIC at 1 ug/ml after 7 days by microdilution checkerboard assay; format: functional; conditions: 168 h
How it was run: (§2)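 M. tuberculosis H37Rv grown in MB7H9 + 10% OADC at 37 °C to OD600 0.8; plates inoculated at 10^5 CFU/ml. Rifampicin two-fold serially diluted across columns, test compound two-fold diluted down rows (two-dimensional checkerboard). Sealed, 37 °C for seven days, then MTT added and incubated overnight. MIC read as no colour change. Triplicate.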

[3] = system: Mycolicibacterium smegmatis; experiment: Anti-tubercular activity against Mycobacterium smegmatis MC2 155 ATCC 700084 after 3 days by microdilution method; format: functional; conditions: MC2 155 ATCC 700084, 72 h
How it was run: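 M. smegmatis mc2155 grown in MB7H9 + 10% OADC at 37 °C with shaking to OD600 0.8. Inoculum set to 0.5 McFarland, diluted 1:100, and mixed 1:1 with two-fold serial dilutions in MB7H9. Plates incubated 3 days at 37 °C with growth and sterility controls. MIC taken as the lowest concentration with no visible growth.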

[4] = system: Mycobacterium tuberculosis; experiment: Antibacterial activity against Mycobacterium tuberculosis H37Rv ATCC 27294T assessed as ofloxacin MIC at 2 ug/ml after 7 days by microdilution checkerboard assay; format: functional; conditions: 168 h; how it was run: as §1
[5] = system: Mycobacterium tuberculosis; experiment: Antibacterial activity against Mycobacterium tuberculosis H37Rv ATCC 27294T assessed as rifampin MIC at 0.12 ug/ml after 7 days by microdilution checkerboard assay; format: functional; conditions: 168 h; how it was run: as §1
[6] = system: Mycobacterium tuberculosis; experiment: Antibacterial activity against Mycobacterium tuberculosis H37Rv ATCC 27294T assessed as rifampin MIC at 0.5 ug/ml after 7 days by microdilution checkerboard assay; format: functional; conditions: 168 h; how it was run: as §2
[7] = system: Mycobacterium tuberculosis; experiment: Antibacterial activity against Mycobacterium tuberculosis H37Rv ATCC 27294T assessed as ethidium bromide MIC at 1 ug/ml after 7 days by microdilution checkerboard assay; format: functional; conditions: 168 h; how it was run: as §1
[8] = system: Mycobacterium tuberculosis; experiment: Antibacterial activity against Mycobacterium tuberculosis H37Rv ATCC 27294T assessed as isoniazid MIC at 0.25 ug/ml after 7 days by microdilution checkerboard assay; format: functional; conditions: 168 h; how it was run: as §1
[9] = system: Mycobacterium tuberculosis; experiment: Antibacterial activity against Mycobacterium tuberculosis H37Rv ATCC 27294T assessed as isoniazid MIC at 4 ug/ml after 7 days by microdilution checkerboard; format: functional; conditions: 168 h; how it was run: as §1
[10] = system: Mycobacterium tuberculosis; experiment: Antibacterial activity against Mycobacterium tuberculosis H37Rv ATCC 27294T assessed as amikacin MIC at 2 ug/ml after 7 days by microdilution checkerboard assay; format: functional; conditions: 168 h; how it was run: as §1
[11] = Cytotoxicity against human MDM assessed as cell viability after 3 days by Alamar blue dye-based fluorocytometric analysis relative to control; conditions: 72 h
[12] = system: Mycobacterium tuberculosis; experiment: Antibacterial activity against Mycobacterium tuberculosis H37Rv ATCC 27294T assessed as ofloxacin MIC at 8 ug/ml after 7 days by microdilution checkerboard assay; format: functional; conditions: 168 h; how it was run: as §1
[13] = system: Mycobacterium tuberculosis; experiment: Antibacterial activity against Mycobacterium tuberculosis H37Rv ATCC 27294T assessed as isoniazid MIC at 1 ug/ml after 7 days by microdilution checkerboard assay; format: functional; conditions: 168 h; how it was run: as §1
[14] = system: Mycobacterium tuberculosis; experiment: Antibacterial activity against Mycobacterium tuberculosis H37Rv ATCC 27294T assessed as ethidium bromide MIC at 4 ug/ml after 7 days by microdilution checkerboard assay; format: functional; conditions: 168 h; how it was run: as §1
[15] = system: Mycobacterium tuberculosis; experiment: Antibacterial activity against Mycobacterium tuberculosis H37Rv ATCC 27294T assessed as ethidium bromide MIC at 0.12 ug/ml after 7 days by microdilution checkerboard assay; format: functional; conditions: 168 h; how it was run: as §1
[16] = system: Mycobacterium tuberculosis; experiment: Antibacterial activity against Mycobacterium tuberculosis H37Rv ATCC 27294T assessed as ofloxacin MIC at 0.25 ug/ml after 7 days by microdilution checkerboard assay; format: functional; conditions: 168 h; how it was run: as §1
[17] = system: Mycobacterium tuberculosis; experiment: Antibacterial activity against Mycobacterium tuberculosis H37Rv ATCC 27294T assessed as ethidium bromide MIC at 0.25 ug/ml after 7 days by microdilution checkerboard assay; format: functional; conditions: 168 h; how it was run: as §1
[18] = system: Mycobacterium tuberculosis; experiment: Antibacterial activity against Mycobacterium tuberculosis H37Rv ATCC 27294T assessed as isoniazid MIC at 0.12 ug/ml after 7 days by microdilution checkerboard assay; format: functional; conditions: 168 h; how it was run: as §1
[19] = system: Mycobacterium tuberculosis; experiment: Anti-tubercular activity against Mycobacterium tuberculosis H37Rv ATCC 27294T after 7 days by mircodilution method; format: functional; conditions: 168 h
How it was run: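 H37Rv grown static in MB7H9 + 10% OADC at 37 °C to OD600 0.8, then diluted to about 10^5 cells/ml. Mixed 1:1 with two-fold serial dilutions in MB7H9/OADC and incubated 7 days at 37 °C. MTT added to final 2.5% and plates incubated overnight. MIC is the lowest concentration with no colour change. Run in triplicate.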

[20] = system: Mycobacterium tuberculosis; experiment: Antibacterial activity against Mycobacterium tuberculosis H37Rv ATCC 27294T assessed as rifampin MIC at 4 ug/ml after 7 days by microdilution checkerboard assay; format: functional; conditions: 168 h; how it was run: as §2
[21] = system: Mycobacterium tuberculosis; experiment: Antibacterial activity against Mycobacterium tuberculosis H37Rv ATCC 27294T assessed as isoniazid MIC at 8 ug/ml after 7 days by microdilution checkerboard assay; format: functional; conditions: 168 h; how it was run: as §1
[22] = system: Mycobacterium tuberculosis; experiment: Antibacterial activity against Mycobacterium tuberculosis H37Rv ATCC 27294T assessed as ofloxacin MIC at 0.12 ug/ml after 7 days by microdilution checkerboard assay; format: functional; conditions: 168 h; how it was run: as §1
[23] = system: Mycobacterium tuberculosis; experiment: Antibacterial activity against Mycobacterium tuberculosis H37Rv ATCC 27294T assessed as ethidium bromide MIC at 2 ug/ml after 7 days by microdilution checkerboard assay; format: functional; conditions: 168 h; how it was run: as §1
[24] = system: Mycobacterium tuberculosis; experiment: Antibacterial activity against Mycobacterium tuberculosis H37Rv ATCC 27294T assessed as amikacin MIC at 0.5 ug/ml after 7 days by microdilution checkerboard assay; format: functional; conditions: 168 h; how it was run: as §1
[25] = system: Mycobacterium tuberculosis; experiment: Antibacterial activity against Mycobacterium tuberculosis H37Rv ATCC 27294T assessed as ofloxacin MIC at 0.5 ug/ml after 7 days by microdilution checkerboard assay; format: functional; conditions: 168 h; how it was run: as §1
[26] = system: Mycobacterium tuberculosis; experiment: Antibacterial activity against Mycobacterium tuberculosis H37Rv ATCC 27294T assessed as rifampin MIC at 2 ug/ml after 7 days by microdilution checkerboard assay; format: functional; conditions: 168 h; how it was run: as §2
[27] = system: Mycobacterium tuberculosis; experiment: Antibacterial activity against Mycobacterium tuberculosis H37Rv ATCC 27294T assessed as amikacin MIC at 4 ug/ml after 7 days by microdilution checkerboard assay; format: functional; conditions: 168 h; how it was run: as §1
[28] = system: Mycobacterium tuberculosis; experiment: Antibacterial activity against Mycobacterium tuberculosis H37Rv ATCC 27294T assessed as amikacin MIC at 1 ug/ml after 7 days by microdilution checkerboard assay; format: functional; conditions: 168 h; how it was run: as §1
[29] = system: Mycobacterium tuberculosis; experiment: Antibacterial activity against Mycobacterium tuberculosis H37Rv ATCC 27294T assessed as rifampin MIC at 8 ug/ml after 7 days by microdilution checkerboard assay; format: functional; conditions: 168 h; how it was run: as §2
[30] = system: Mycobacterium tuberculosis; experiment: Antibacterial activity against Mycobacterium tuberculosis H37Rv ATCC 27294T assessed as isoniazid MIC at 2 ug/ml after 7 days by microdilution checkerboard assay; format: functional; conditions: 168 h; how it was run: as §1
[31] = system: Mycobacterium tuberculosis; experiment: Antibacterial activity against Mycobacterium tuberculosis H37Rv ATCC 27294T assessed as isoniazid MIC at 0.5 ug/ml after 7 days by microdilution checkerboard assay; format: functional; conditions: 168 h; how it was run: as §1
[32] = system: Mycobacterium tuberculosis; experiment: Antibacterial activity against Mycobacterium tuberculosis H37Rv ATCC 27294T assessed as amikacin MIC at 8 ug/ml after 7 days by microdilution checkerboard assay; format: functional; conditions: 168 h; how it was run: as §1
[33] = system: Mycobacterium tuberculosis; experiment: Antibacterial activity against Mycobacterium tuberculosis H37Rv ATCC 27294T assessed as amikacin MIC at 0.12 ug/ml after 7 days by microdilution checkerboard assay; format: functional; conditions: 168 h; how it was run: as §1
[34] = system: Mycobacterium tuberculosis; experiment: Antibacterial activity against Mycobacterium tuberculosis H37Rv ATCC 27294T assessed as ethidium bromide MIC at 0.5 ug/ml after 7 days by microdilution checkerboard assay; format: functional; conditions: 168 h; how it was run: as §1
[35] = system: Mycobacterium tuberculosis; experiment: Antibacterial activity against Mycobacterium tuberculosis H37Rv ATCC 27294T assessed as ofloxacin MIC at 1 ug/ml after 7 days by microdilution checkerboard assay; format: functional; conditions: 168 h; how it was run: as §1
[36] = system: Mycobacterium tuberculosis; experiment: Antibacterial activity against Mycobacterium tuberculosis H37Rv ATCC 27294T assessed as ethidium bromide MIC at 8 ug/ml after 7 days by microdilution checkerboard assay; format: functional; conditions: 168 h; how it was run: as §1
[37] = system: Mycobacterium tuberculosis; experiment: Antibacterial activity against Mycobacterium tuberculosis H37Rv ATCC 27294T assessed as ofloxacin MIC at 4 ug/ml after 7 days by microdilution checkerboard assay; format: functional; conditions: 168 h; how it was run: as §1
[38] = system: Mycobacterium tuberculosis; experiment: Antibacterial activity against Mycobacterium tuberculosis H37Rv ATCC 27294T assessed as amikacin MIC at 0.25 ug/ml after 7 days by microdilution checkerboard assay; format: functional; conditions: 168 h; how it was run: as §1

Row | SMILES | MIC [1] [µg/mL] | MIC [2] [µg/mL] | MIC [3] [µg/mL] | MIC [4] [µg/mL] | MIC [5] [µg/mL] | MIC [6] [µg/mL] | MIC [7] [µg/mL] | MIC [8] [µg/mL] | MIC [9] [µg/mL] | MIC [10] [µg/mL] | IC50 [11] [µg/mL] | MIC [12] [µg/mL] | MIC [13] [µg/mL] | MIC [14] [µg/mL] | MIC [15] [µg/mL] | MIC [16] [µg/mL] | MIC [17] [µg/mL] | MIC [18] [µg/mL] | MIC [19] [µg/mL] | MIC [20] [µg/mL] | also measured
1 | CCCSc1nnc(COc2ccccc2C2=NOC(c3ccc(Cl)cc3Cl)C2)n1NC(C)=O (stereo unspecified) | 0.0312 | 0.0156 | 1 (≈ 1.92 µM) | 0.0312 | 0.0625 | 0.0312 | 6.25 | 0.1 | 0.00312 | 0.25 | 128 (≈ 245 µM) | 0.0156 | 0.05 | 0.195 | 12.5 | 1 | 12.5 | 0.1 | 4 (≈ 7.69 µM) | 0.0156 | MIC [21]: 0.00078 µg/mL; MIC [22]: 1 µg/mL; MIC [23]: 0.781 µg/mL; MIC [24]: 1 µg/mL; MIC [25]: 1 µg/mL; MIC [26]: 0.0156 µg/mL; MIC [27]: 0.25 µg/mL; MIC [28]: 1 µg/mL; MIC [29]: 0.0156 µg/mL; MIC [30]: 0.0125 µg/mL; MIC [31]: 0.1 µg/mL; MIC [32]: 0.0312 µg/mL; MIC [33]: 1 µg/mL; MIC [34]: 12.5 µg/mL; MIC [35]: 0.25 µg/mL; MIC [36]: 0.195 µg/mL; MIC [37]: 0.0156 µg/mL; MIC [38]: 1 µg/mL
2 | CSc1ccc2c(c1)N(CCC1CCCCN1C)c1ccccc1S2 (stereo unspecified) [THIORIDAZINE] | 0.5 | 0.5 | 31 (≈ 83.7 µM) | 1 | 1 | 0.5 | 6.25 | 0.1 | 0.0125 | 1 | 5.5 (≈ 14.8 µM) | 0.0312 | 0.1 | 1.56 | 12.5 | 2 | 12.5 | 0.1 | 16 (≈ 43.2 µM) | 0.5 | MIC [21]: 0.00156 µg/mL; MIC [22]: 2 µg/mL; MIC [23]: 3.12 µg/mL; MIC [24]: 1 µg/mL; MIC [25]: 1 µg/mL; MIC [26]: 0.5 µg/mL; MIC [27]: 0.25 µg/mL; MIC [28]: 1 µg/mL; MIC [29]: 0.0156 µg/mL; MIC [30]: 0.1 µg/mL; MIC [31]: 0.1 µg/mL; MIC [32]: 0.0312 µg/mL; MIC [33]: 1 µg/mL; MIC [34]: 6.25 µg/mL; MIC [35]: 1 µg/mL; MIC [36]: 0.195 µg/mL; MIC [37]: 1 µg/mL; MIC [38]: 1 µg/mL
